This is a sample that favours compounds with a hit; in the whole collection about 2.1% have one here.
Hck-Nef inh – inhibitors of Nef-activated human Hck kinase, primary screen, biochemical, Z-Lyte FRET, 384-well, Hck-YEEI | inhibition, % at 20 µM | Recombinant Hck-YEEI plus Nef, Z-Lyte FRET kinase assay | AID 463187, 2010 | 0.68% of 220,000 active | Tyrosine-protein kinase HCK (Homo sapiens), P08631;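 active = Hck-Nef kinase inhibition above about 50%, limit read from the data; inactive = inhibition below that limit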;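 note: 0% = DMSO with Hck plus Nef and 100% = Hck alone without Nef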
Target sequence (P08631 whole entry, looked up): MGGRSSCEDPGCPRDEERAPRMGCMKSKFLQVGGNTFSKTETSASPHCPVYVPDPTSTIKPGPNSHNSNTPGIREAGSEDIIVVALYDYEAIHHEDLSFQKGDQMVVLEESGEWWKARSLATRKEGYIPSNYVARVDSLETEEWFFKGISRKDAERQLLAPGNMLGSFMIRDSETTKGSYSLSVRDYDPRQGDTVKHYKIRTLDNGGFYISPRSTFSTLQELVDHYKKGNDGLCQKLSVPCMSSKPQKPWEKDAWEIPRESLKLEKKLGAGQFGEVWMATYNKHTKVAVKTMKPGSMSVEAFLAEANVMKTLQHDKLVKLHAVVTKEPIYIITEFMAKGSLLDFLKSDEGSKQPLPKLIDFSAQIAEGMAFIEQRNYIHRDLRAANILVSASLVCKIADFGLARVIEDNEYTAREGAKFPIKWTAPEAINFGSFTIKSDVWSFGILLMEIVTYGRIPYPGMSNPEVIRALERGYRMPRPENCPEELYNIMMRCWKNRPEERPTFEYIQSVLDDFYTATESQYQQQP
Runt-SMMHC FRET – inhibitors of RUNX1 Runt–CBFb-SMMHC binding, primary screen, biochemical, FRET, Cerulean-Runt, Venus-CBFb-SMMHC, uHTS; Cerulean-Runt/Venus-CBFb-SMMHC FRET ratio 530/480, 1 h; Runt-related transcription factor 1 (Homo sapiens) + Core-binding factor subunit beta …; 0.74% of 220,000 active; AID 1434, 2008; inhibition, % at 20 µM;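 active = mean inhibition across duplicate retests at 20 µM reaching about 50%, limit read from the data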;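 note: 0% = DMSO wells and 100% = wells with excess untagged CBFb-SMMHC; inhibitors lower the FRET ratio by blocking Runt binding to CBFb-SMMHC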
RanGTP-Impb inh – inhibitors of RanGTP-importin-beta interaction, primary screen, biochemical, FRET, CFP-Ran, YFP-importin-beta, homogeneous; 1.1% of 300,000 active; AID 2216, 2009; Ran GTPase (GTP-bound) - importin-beta complex; cell-free CFP-Ran/YFP-importin-beta FRET ratio; inhibition, % (concentration not given with the values);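 active = more than half of the replicate wells show a fall in the fluorescence ratio signal beyond about 16%, limit read from the data, passing the limit was not always enough; inconclusive = exactly half of the replicate wells pass the set limit; inactive = fewer than half of replicates pass the limit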;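 note: 0% = DMSO wells and 100% = Ran loaded with GDP instead of GTP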
Runt-CBFb FRET – inhibitors of RUNX1 Runt–CBFb binding, primary screen, biochemical, FRET, Cerulean-Runt, Venus-CBFb, uHTS; Runt-related transcription factor 1 (Homo sapiens) + Core-binding factor subunit beta …; Cerulean-Runt/Venus-CBFb FRET ratio 530/480, 1 h; inhibition, % at 20 µM; 0.46% of 220,000 active; AID 1496, 2009;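 active = inhibition over about 50% at 20 µM in the single-dose screen, limit read from the data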;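 note: 0% = DMSO wells and 100% = excess unlabeled CBFb competitor control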
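System: Cerulean-labeled Runt domain protein | Quantity: 100 nM of each labeled protein | Schedule: 1 h compound exposure, room temperature | Detection: Fluorescence energy transfer, 422 nm excitation, 530/480 nm emission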
p97 inhibitor – inhibitors of human p97 ATPase, primary screen, biochemical; AID 1481, 2009; inhibition, % at 8 µM; recombinant p97 ATPase, Kinase-Glo ATP luminescence, 3 h; Transitional endoplasmic reticulum ATPase (Homo sapiens), P55072; 0.42% of 220,000 active; in the data active = inhibition above about 15%;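 note: 0% = DMSO vehicle and 100% = wells lacking enzyme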
Tb hexokinase – Trypanosoma brucei hexokinase 1 inhibitors, primary screen, biochemical, G6PDH-coupled NADH absorbance, MLSCN library. hexokinase 1 [Trypanosoma brucei]. recombinant TbHK1, G6PDH-coupled NADH A340. inhibition, % at 10 µM. 0.11% of 220,000 active;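 active = inhibition of 50% or more in the single-dose primary screen; inactive = inhibition below 50%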
Hck Nef conf – retest of Hck:Nef kinase inhibitor hits, confirmation, biochemical, Z-Lyte FRET, 384-well, p-Tyr peptide counterscreen | shares compounds with Hck-Nef inh | 28% of 1,300 active | Recombinant Hck-YEEI:Nef, Z-Lyte FRET kinase assay | calls only at 10 µM;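 active = average inhibition of at least 50%, with Z-scores no higher than 3 in both the phospho-tyrosine peptide and fluorescence counterscreens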
Active calls of the source: *; i = inactive; ? = inconclusive; . = no result given; + = active, no number.

SMILES | Hck-Nef inh | Runt-SMMHC FRET | RanGTP-Impb inh | Runt-CBFb FRET | p97 inhibitor | Tb hexokinase | others
O=C(Oc1ccc(Nc2ncnc3ccccc23)cc1)c1cccnc1 | 85* | 2 | 0 | 1 | 2 | -13 | Hck Nef conf=+
Cc1cccc(-n2c(N)c(C(=O)NCCN3CCOCC3)c3nc4ccccc4nc32)c1 | 27 | 61* | 85* | 79* | 4 | -21
COc1ccc2[nH]c(C)cc(=O)c2c1 | -7 | 4 | -3 | 0 | -2 | -15
CCOC(=O)c1sc(N/N=C/c2ccccc2)nc1C | 12 | 12 | 9 | 33 | -1 | -11
c1coc(-c2nc3nc4ccccc4nc3n2CC2CCCO2)c1 (stereo unspecified) | 159* | 26 | 11 | 12 | -4 | -28
CCC(C)C(NC(=O)c1ccccc1NC(=O)c1ccc(OC)cc1)C(=O)NCc1ccco1 (stereo unspecified) | 69* | -2 | 2 | -1 | 0 | -1 | Hck Nef conf=+
CN1CCc2c(sc(N)c2C(=O)O)C1 | -12 | 144* | 50* | 75* | 0 | 1
CC(=O)Nc1ccc(/C=N/NC(=O)c2cc(-c3ccco3)nc3ccccc23)cc1 | 15 | -1 | 2 | 14 | 2 | -15
Oc1c(/C=C/C=C/C=Nc2ccccc2)sc(=S)n1Cc1ccccc1 | 50* | -6 | 0 | 17 | -5 | 8 | Hck Nef conf=i
Cc1nnc(NC(=O)C2CCCN2C(=O)Nc2ccccc2)s1 (stereo unspecified) | . | . | 1 | . | . | .
O=C(COc1ccc(/C=N/NC(=O)c2cc3ccccc3o2)cc1Br)Nc1ccccc1 | 79* | -17 | 2 | -2 | 3 | -19 | Hck Nef conf=+
COC(=O)c1ccc2c(c1)C(=O)/C(=C/c1ccc(O)cc1)O2 | 11 | -106 | 19* | -226 | -6 | 0
NC(=O)CN1C(=O)/C(=c2\sc3nc(=O)c(Cc4ccccc4)nn3c2=O)c2ccccc21 | 14 | 17 | ? | 31 | 3 | -41
Cc1cccc(C)c1NC(=O)CSc1nnc(Cn2nnc(-c3ccccc3)n2)n1-c1ccccc1 | -1 | 1 | -4 | -4 | -4 | -7
Cc1ccc(OCC(O)CNC(C)c2ccccc2)cc1C (stereo unspecified) | . | . | 2 | . | . | .
CCOc1ccc(/C=C2\SC(=S)N(NS(=O)(=O)c3ccc(C)cc3)C2=O)cc1OC | 51* | -13 | 2 | -10 | -8 | 7 | Hck Nef conf=+
Cc1ccc(NC(=O)c2cccc(S(=O)(=O)N3CCN(C)CC3)c2)cc1F | . | . | 6 | . | . | .
OCCNCCSc1nc(C2CCCCC2)n(-c2ccccc2Cl)n1 | 18 | -1 | 0 | 2 | 1 | 1
O=C1c2cccc(OCC(=O)N3CCCc4ccccc43)c2CCN1Cc1ccc(F)cc1 | 0 | -1 | -1 | -1 | -5 | 45
COc1ccc(-c2oc3ncnc(NCCN4CCOCC4)c3c2-c2ccc(OC)cc2)cc1 | 66* | -2 | ? | -3 | 0 | -23 | Hck Nef conf=+
Cc1ccc(C)c(N(CC(=O)NC2CCCC2)C(=O)CCCC(=O)Nc2ccccn2)c1 | -1 | 4 | -1 | -3 | 1 | 3
COc1cccc(/C=N/NC(=O)c2cnn(-c3ccccc3)c2N)c1 | 94* | -2 | 4 | 1 | 9 | -13 | Hck Nef conf=i
Cc1ccc(Oc2ccc(C(F)(F)F)cc2[N+](=O)[O-])c([N+](=O)[O-])n1 | 52* | 0 | -2 | 1 | -3 | 1 | Hck Nef conf=i
CC(C)OC(=O)Cn1nc(C(c2ccccc2)c2ccccc2)oc1=O | . | . | 1 | . | . | .
O=C(NCCC1=CCCCC1)c1cc(-c2ccccn2)nc2ccccc12 | 60* | 1 | 4 | 0 | 6 | -5 | Hck Nef conf=i
SMILES | Hck-Nef inh | Runt-SMMHC FRET | RanGTP-Impb inh | Runt-CBFb FRET | p97 inhibitor | Tb hexokinase | others
COc1ccc(CNC(=O)CCCNC(=O)c2ccc(Cl)cc2)cc1OC | . | . | -3 | . | . | .
Nc1nc(Cl)cc(Nc2ccccc2Cl)n1 | 26 | -4 | -4 | 2 | 3 | 6
CC(C)(C)C(=O)/C(C#N)=c1\s/c(=C\c2ccncc2)c(=O)n1CCCN1CCOCC1 | . | 2 | . | -2 | . | .
COc1cc2ncnc(NCc3ccccc3Cl)c2cc1OC | 74* | -1 | 12 | -3 | 1 | -1
COc1cc(CNc2ccc(C(=O)O)cc2)cc(Br)c1OCC(=O)NC(C)(C)C | 2 | 2 | -2 | -3 | -2 | 3
CC[C@H](CO)Nc1nc(Nc2cccc(Cl)c2)c2ncn(C(C)C)c2n1 | 110* | -2 | -1 | 2 | . | -17 | Hck Nef conf=+
O=C(CCc1ccc(S(=O)(=O)N2CCOCC2)cc1)N1CCc2ccccc2C1 | 29 | -3 | 4 | 0 | 1 | -3
CCCC(=O)Nc1nn(CCC)c2nc3ccccc3cc12 | 14 | 4 | 8 | 8 | -1 | 3
CSc1sc(-c2ccnc(SCCS(C)(=O)=O)n2)c(-c2ccccc2)c1C#N | 72* | 34 | -1 | 2 | 10 | -15 | Hck Nef conf=i
COc1ccccc1C(=O)NCC(=O)N/N=C/c1ccc2c(c1)OCO2 | . | . | 0 | . | . | .
O=C(N/N=C/c1ccc(Cl)c([N+](=O)[O-])c1)c1cc(-c2ccc3c4c(cccc24)CC3)n[nH]1 | 62* | -3 | -1 | -3 | 2 | -29 | Hck Nef conf=i
CC(C)(C)c1ccc(C(=O)CC(Sc2ccc(Cl)cc2)C(=O)O)cc1 (stereo unspecified) | 77* | 43 | -2 | 47 | -1 | -1 | Hck Nef conf=i
CCCSc1nc2c(cnn2-c2ccccc2)c(=O)n1N | 76* | 0 | -6 | 3 | -6 | 6 | Hck Nef conf=+
Cc1cccc(Nc2sc(C(=O)c3cc4cc(Cl)ccc4o3)c(N)c2C#N)c1 | 56* | -114 | 2 | -12 | 0 | 2 | Hck Nef conf=i
COc1ccc(NC(=O)CN2C(=O)/C(=C3\SC(=S)N(C4CCS(=O)(=O)C4)C3=O)c3ccccc32)cc1 (stereo unspecified) | 99* | 2 | 2 | 15 | 6 | 24 | Hck Nef conf=+
Cc1ccc(-c2nc3cccnc3o2)cc1NC(=O)COc1ccc(Cl)cc1C | 62* | -2 | 1 | 0 | 7 | 19 | Hck Nef conf=i
CCC12CN3CC(CC)(CN(C1)C3c1ccc([N+](=O)[O-])o1)C2=O (stereo unspecified) | 50* | -2 | 4 | 1 | 4 | -10 | Hck Nef conf=i
COc1ccc(NC(=O)CC2C(=O)NCCN2C(=O)c2ccccc2)cc1 (stereo unspecified) | 0 | 1 | -3 | 0 | 1 | 4

Assay outcomes as filed in PubChem.
